Most compounds without a hit are left out; they make up all but 2.6% or so of the library.
MEKK2 WT-MEK5 – modulators of MEK5 binding to wildtype MEKK2, primary screen, biochemical, multiplex bead flow cytometry, Alexa488-MEK5; Mitogen-activated protein kinase kinase kinase 2 (Homo sapiens), Q9Y2U5; Alexa488-MEK5 binding to MEKK2 WT; actives lie on both sides; binding response (% of control), % at 10 µM; 1.1% of 290,000 active; in the data active = binding response below about 67% or above about 130%
Lipid droplet – inhibitors of hepatocyte lipid droplet formation, primary screen, imaging, high-throughput imaging, BODIPY stain; 0.4% of 240,000 active; inhibition, % at 6.5 µM; AML12 mouse hepatocytes, oleate lipid droplets; AID 1656, 2009;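 active = lipid droplet intensity inhibited by at least 50%, with more than 500 cells counted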
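Technique: fluorescence imaging, 20x objective, two fields per well / Assay system: AML12 hepatocytes (mouse) / Measure: % inhibition of lipid droplet signal / Doses: 6.5 µM single-point dosing / Incubation: overnight exposure / Reagent: 100 µM oleic acid challenge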
MEKK2mut PB1 HTS – MEK5 binding signal on mutant MEKK2 PB1, primary screen, biochemical, multiplex bead flow cytometry, Alexa488-MEK5; Alexa488-MEK5 binding to MEKK2 mutant; percent response, % at 10 µM; 0.35% of 290,000 active; in the data active = percent response above about 24%, passing the limit was not always enough
MEKK3 PB1 HTS – modulators of MEKK3-MEK5 PB1 binding, primary screen, biochemical, wildtype MEKK3, multiplex bead flow cytometry, Alexa488-MEK5 | binding response (% of control), % at 10 µM | bead-based flow cytometry, Alexa488-MEK5 binding to MEKK3; actives lie on both sides; 0 = blocked by unlabeled MEK5, 100 = vehicle | AID 1529, 2009 | 1.4% of 290,000 active | Mitogen-activated protein kinase kinase kinase 3 (Homo sapiens), Q99759;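 active = binding response more than 3 SD above or below the average of its plate-row segment, actives on both sides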;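 also: Alexa488 bead fluorescence after subtracting the streptavidin-only scavenger bead signal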
Target sequence (Q99759 whole entry, looked up): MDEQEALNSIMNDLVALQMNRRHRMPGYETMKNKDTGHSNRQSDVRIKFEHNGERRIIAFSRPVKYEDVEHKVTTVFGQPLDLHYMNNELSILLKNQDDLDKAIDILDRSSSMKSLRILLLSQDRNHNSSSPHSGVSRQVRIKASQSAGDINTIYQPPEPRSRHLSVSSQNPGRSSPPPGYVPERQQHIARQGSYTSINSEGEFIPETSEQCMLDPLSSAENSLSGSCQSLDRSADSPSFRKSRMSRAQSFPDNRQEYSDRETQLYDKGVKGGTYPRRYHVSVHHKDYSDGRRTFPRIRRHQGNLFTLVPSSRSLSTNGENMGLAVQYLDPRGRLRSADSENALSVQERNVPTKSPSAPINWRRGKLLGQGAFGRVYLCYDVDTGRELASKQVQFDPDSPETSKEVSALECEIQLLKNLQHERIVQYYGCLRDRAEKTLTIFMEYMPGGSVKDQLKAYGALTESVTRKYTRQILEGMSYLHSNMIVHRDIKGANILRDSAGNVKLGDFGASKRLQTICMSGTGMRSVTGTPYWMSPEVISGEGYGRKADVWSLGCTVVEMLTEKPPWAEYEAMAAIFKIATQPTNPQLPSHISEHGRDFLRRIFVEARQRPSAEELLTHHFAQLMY
MEKK2wt confirm – modulators of MEK5 binding to wildtype MEKK2, confirmation, biochemical, single concentration, multiplex bead flow cytometry; shares compounds with MEKK3 PB1 HTS; Alexa488-MEK5 binding to MEKK2 WT; actives lie on both sides; binding response (% of control), % at 10 µM; 2.4% of 5,900 active; in the data active = binding response below about 16% or above about 210%; inactive = in between
MEKK2mut-MEK5 – mutant MEKK2 PB1-MEK5 binding signal retest – biochemical, single concentration, multiplex bead flow cytometry, confirmation; 2% of 5,900 active; Alexa488-MEK5 binding to MEKK2 mutant; percent response, % at 10 µM; AID 1893, 2009; shares compounds with MEKK3 PB1 HTS; in the data active = percent response mostly above about 71%, no sharp cut-off; inactive = mostly below about 38%;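 also: higher means compound restores mutant binding toward wildtype level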
MEKK3-MEK5 inh – MEKK3 wild-type PB1 binding to MEK5, inhibitors, confirmation, biochemical, bead multiplex flow cytometry, single concentration, wildtype; Alexa488-MEK5 binding to MEKK3; hits give low values; shares compounds with MEKK3 PB1 HTS; binding response (% of control), % at 10 µM; 1.8% of 5,900 active; AID 1894, 2009;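 active = binding response below 72% of control, or above a set upper limit, though filed actives all read lower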;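 also: 100% = DMSO only wells and 0% = binding blocked by excess unlabeled MEK5; lower values mean stronger disruption of MEK5 binding to MEKK3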
The depositor's hits bear a star; x = not tested or not shown; [ ] = remark or other dose.

SMILES	MEKK2 WT-MEK5	Lipid droplet	MEKK2mut PB1 HTS	MEKK3 PB1 HTS	MEKK2wt confirm	MEKK2mut-MEK5	MEKK3-MEK5 inh
COc1ccc(Cn2c(SCc3cc(C)ccc3C)nc3cc(OC)c(OC)cc3c2=N)cc1	174*	x	38	107	205	57	101
CCOc1cc(S(=O)(=O)n2ccnc2)ccc1Cl	79	0	-26	80	x	x	x
COC(=O)c1ccc2c(=O)n(-c3ccccc3)c(SCN3C(=O)c4ccccc4C3=O)nc2c1	98	-4	1	74*[inhibitor]	104	4	105
Cc1ccc(-c2nc(N)sc2CC(=O)OCC(=O)NC2CCCC(C)C2C)cc1 (configuration not stated)	90	12	-9	97	x	x	x
CCN(CC)CCN(C(=O)c1ccc2ccccc2c1)c1nc2ccc(OC)cc2s1	127	2	14	105	x	x	x
Cc1cccc(Nc2nnc(SCC(=O)Nc3ccccc3[N+](=O)[O-])s2)c1	95	10	-1	88	x	x	x
N#Cc1ccc(/C=N/NC(=O)c2cc(-c3cccs3)nc3ccccc23)cc1	103	-110	8	101	x	x	x
Cc1ccc(Cn2cc(/C=N/Nc3ccc([N+](=O)[O-])cn3)c3ccccc32)cc1	53*[inhibitor]	14	15	98	100	-4	98
COC(=O)c1ccc(C(=O)NC2CCCc3c2cnn3-c2cc(F)cc(F)c2)nc1 (configuration not stated)	105	-4	2	101	x	x	x
O=C(N/N=C/C=C/c1ccc(Br)cc1)C(O)c1ccccc1 (configuration not stated)	105	4	0	98	x	x	x
CC1=C(C(=O)OCC2CCCO2)C(c2ccc(F)cc2)NC(=O)N1 (configuration not stated)	101	0	4	102	x	x	x
CCN(CC)C(=O)CSc1nnc(-c2ccc(O)cc2)n1CC1CCCO1 (configuration not stated)	133	-7	11	136*	104	5	106
O=C(CC(Nc1ccccc1Cl)C(=O)O)c1ccccc1 (configuration not stated)	113	-17	1	130*	99	2	103
CCOC(=O)c1ccc(Nc2nc(N)c3cc(OC)c(OC)cc3n2)cc1	141*	-18	30*	113	169	37	106
COc1cc(OC)c(NC(=O)Cn2cnc3sc(C)c(S(=O)(=O)N4CCOCC4)c3c2=O)cc1Cl	97	-23	3	100	x	x	x
O=C(Cc1cccs1)NCCSc1c(-c2ccc(Cl)cc2)[nH]c2ccccc12	2.0*[inhibitor]	41	-14	1.0*[inhibitor]	118	5	107
O=C(CSCc1ccc(Cl)c(Cl)c1)Nc1c[nH]c(=O)[nH]c1=O	104	-4	0	71*[inhibitor]	105	-2	103
Cc1cccnc1NC(=O)c1csnn1	30*[inhibitor]	10	5	65*[inhibitor]	100	1	101
Cc1nn(C)cc1C(C)Nc1nc2nonc2nc1N1CCCCC1 (configuration not stated)	97	2	-2	101	x	x	x
Oc1c(Br)cc(Cl)cc1C=Nc1ccc(N2CCOCC2)cc1	54*[inhibitor]	10	-18	89	83	-8	101
CC(=O)Nc1cccc(C(=O)Nc2cccnc2)c1	100	-6	5	100	x	x	x
CC(C)CC(=O)NC(=S)Nc1cccc(NC(=O)c2ccccc2)c1	105	-14	-1	154*	105	3	103
COc1ccc(CCNC(=O)C2CCN(C(=O)c3ccc(Br)cc3)CC2)cc1OC	107	-16	4	107	x	x	x
CC1CCCC/C1=N\NC(=S)Nc1cccnc1 (configuration not stated)	6.0*[inhibitor]	-7	-45	4.0*[inhibitor]	107	10	101
O=S1(=O)CCN(C(CCO)c2cccc(C(F)(F)F)c2)CC1 (configuration not stated)	101	x	-2	102	x	x	x
SMILES	MEKK2 WT-MEK5	Lipid droplet	MEKK2mut PB1 HTS	MEKK3 PB1 HTS	MEKK2wt confirm	MEKK2mut-MEK5	MEKK3-MEK5 inh
O=C(N/N=C/c1cccnc1)c1ccccc1[N+](=O)[O-]	88	-3	-2	58*[inhibitor]	99	-4	99
C(=C\c1nc(N2CCCC2)c2ccccc2n1)/c1ccccc1	158*	1	30	107	153	39	111
O=C(Nc1cc(C(F)(F)F)ccc1F)C1CCCCC1	80	9	-18	72*[inhibitor]	92	-4	94
COc1ccc(CNC(=O)CN(C(=O)CCC(=O)Nc2nccs2)c2ccc3c(c2)OCO3)cc1	104	-9	2	98	x	x	x
CCCN1C(=O)/C(=C\C=C2/Sc3ccccc3N2CC)SC1=S	7.0*[inhibitor]	21	-26	37*[inhibitor]	30	-28	71*
CN(C)CCCN(C(=O)c1cc(-c2cccs2)nc2ccccc12)c1nc2c(F)cccc2s1	172*	-1	27*	103	173	45	99
CCN(CCNC(=O)C1CCN(Cc2nc(-c3ccc(Cl)cc3)oc2C)CC1)c1ccccc1	163*	x	15	107	151	33	110
CC(=O)c1cccc(NC(=O)C2CCN(S(=O)(=O)c3ccccc3)CC2)c1	94	1	-5	88	x	x	x
CC1(C)CC(=O)c2cc(OCC(=O)NCCCN3CCN(c4ccc(F)cc4)CC3)ccc2O1	144*	x	20	109	122	11	101
CCCC(=O)NC(=S)Nc1cccc(NC(=O)c2ccccc2)c1	100	-15	6	117	x	x	x
CC(C)(C)CC(=O)Nc1ccc(-c2nnc3n2CCCCC3)cc1	100	8	-1	99	x	x	x
COc1ccc(CCNC(=O)c2ccc3ccccc3n2)cc1OC	98	2	-3	98	x	x	x
CCOc1cccc2sc(N(CCCN(C)C)C(=O)c3ccc(S(=O)(=O)N(C)c4ccccc4)cc3)nc12	127	15	-6	105	x	x	x
O=c1cc(O)c2ccc(O)cc2o1	80	-3	1	81	x	x	x
CNC(=O)CC1C(=O)N(c2ccc(OC)cc2)C(=S)N1NC(=O)c1cccc(F)c1 (configuration not stated)	99	-11	2	97	x	x	x
Cc1ccc(C(=O)Nc2cc3[nH]c(=O)oc3cc2C)cc1	106	-5	13	105	x	x	x
O=C1NC2(C=Cc3c(ccc4ccccc34)O2)Oc2ccccc21 (configuration not stated)	2.0*[inhibitor]	x	-17	2.0*[inhibitor]	91	-2	96
COc1cc(C2C(C(=O)c3ccc(C)o3)=C(O)C(=O)N2CCN2CCOCC2)ccc1OCCC(C)C (configuration not stated)	95	-9	2	98	x	x	x

Source: PubChem (several laboratories)
